Screening data: PubChem BioAssay, Broad Institute
Only some compounds are listed: those with a hit (about 4% of all), similar ones and a draw of the others.
E-selectin induc – E-selectin induction on HUVECs; P16581; HUVEC E-selectin immunofluorescence imaging; normalized: neutral wells 0, TNF-alpha wells 100; activation, % at 7.58 µM; 0.37% of 260,000 active;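 active = mean E-selectin-positive cell signal at least 10% of the positive control, reached in at least 60% of replicates, without over 20% cell loss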
Target sequence (P16581 whole entry, looked up): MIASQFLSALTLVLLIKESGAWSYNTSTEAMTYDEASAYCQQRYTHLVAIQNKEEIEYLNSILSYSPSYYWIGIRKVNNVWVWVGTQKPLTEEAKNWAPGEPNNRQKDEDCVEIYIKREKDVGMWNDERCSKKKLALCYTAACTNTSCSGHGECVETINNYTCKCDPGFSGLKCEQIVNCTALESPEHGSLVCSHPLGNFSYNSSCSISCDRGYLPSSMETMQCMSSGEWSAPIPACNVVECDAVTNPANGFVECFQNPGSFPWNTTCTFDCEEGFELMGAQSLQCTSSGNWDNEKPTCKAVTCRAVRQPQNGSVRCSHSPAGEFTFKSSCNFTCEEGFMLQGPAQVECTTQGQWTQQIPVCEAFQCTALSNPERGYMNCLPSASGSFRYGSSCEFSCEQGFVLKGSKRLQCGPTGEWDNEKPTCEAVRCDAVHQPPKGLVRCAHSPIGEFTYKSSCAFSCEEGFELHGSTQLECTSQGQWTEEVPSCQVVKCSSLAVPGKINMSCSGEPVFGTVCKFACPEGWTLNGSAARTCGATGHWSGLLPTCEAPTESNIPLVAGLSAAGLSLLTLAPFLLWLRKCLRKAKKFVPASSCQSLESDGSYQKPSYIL
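Assay system: HUVEC, human umbilical vein endothelial cells / Amount: 3,000 HUVEC/well / Controls: TNF-alpha positive control, DMSO neutral control / Compound dosing: single concentration / Medium: EGM-2 over gelatin coat / Evaluation: percent E-selectin-positive cells / Signal: immunofluorescence imaging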
FN deposition inh – fibronectin deposition inhibition; AH1F fibroblasts, Alexa488-fibronectin deposition fluorescence, overnight; inhibition, % at 12.6 µM; 0.086% of 350,000 active; AID 743247;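 active = mean inhibition across replicates of 30% or more, regardless of how many single replicates reach that level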
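Test system: AH1F fibroblast monolayer depositing Alexa488-labelled fibronectin into matrix. Input: 10000 cells per well. Technique: fluorescence, ex 485 nm, em 525 nm. Buffer or medium: DMEM plus 2% serum, read in PBS. Timing: 1 h cell adhesion before compound, then overnight fibronectin incubation. Compound: single dose, pinned. Read-out basis: inhibition from reduced deposited-fibronectin fluorescence.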
Statin myotox sup – protects C2C12 myotubes from simvastatin toxicity; ATP luminescence, 48 h; scaled: DMSO 0, geranylgeraniol control 100; rescue of ATP level, % at 7.49 µM; 0.78% of 330,000 active; AID 602340;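 active = mean ATP rescue above about 67%, or every replicate alone reaching that limit, limit read from the data, passing the limit was not always enough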;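 note: myotubes were challenged with 10 µM simvastatin during compound exposure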
FGF22 binding – binders of recombinant human FGF22 by thermal shift. SYPRO orange fluorescence; percent of sucrose octasulfate shift, DMSO zero. activity (Tm shift, normalised), % at 9.99 µM. 1.5% of 340,000 active;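 active = mean Tm shift, scaled 0 neutral to 100 positive control, at about 1.3% or above, every replicate too, limit read from the data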
rRNA inh HTS – inhibitors of bacterial rRNA selective over humanized ribosomes | 1.6% of 350,000 active | GFP signal change (wild-type ribosome), % (concentration not given with the values) | E. coli WT GFP vs humanized-ribosome RFP mutants, fluorescence, 24 h; stronger effect = lower value; DMSO median 0, no signal -100 | AID 720706;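 active = significant combined selectivity score with lowered wild-type GFP, culture density cut under 30%, mutant RFP and density less affected; inactive = any of these conditions unmet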
SIRT5 block – blocks human SIRT5 desuccinylation of peptide; Purified SirT5, succinyl-peptide AMC, trypsin-coupled fluorescence; inhibition, % at 15 µM; AID 652115; Q9NXA8; 1.1% of 330,000 active; in the data active = inhibition above about 15%
Of the large screens only hits and unclear results are named; the others gave an inactive call.

C[C@H]1CN([C@@H](C)CO)C(=O)Cc2cc(NC(=O)CCN3CCOCC3)ccc2O[C@@H]1CN(C)Cc1ccc2c(c1)OCO2	none (no result: E-selectin induc, FN deposition inh, SIRT5 block)
COc1ccc(NC(=O)Nc2ccc3c(c2)C(=O)N([C@@H](C)CO)C[C@@H](C)[C@@H](CN(C)CC2CCCCC2)OCCCC[C@H](C)O3)cc1	Statin myotox sup 89.4, FGF22 binding 1.3 (no result: FN deposition inh)
Cc1ccc(CSc2nnc(CCNC(=O)OC(C)(C)C)o2)cc1	rRNA inh HTS -24.9 (no result: E-selectin induc, Statin myotox sup)
CS(=O)(=O)N1CCc2cc(-c3csc(NC(=O)C(c4ccccc4)c4ccccc4)n3)ccc21	none (no result: E-selectin induc, FN deposition inh, FGF22 binding, rRNA inh HTS, SIRT5 block)
COC(=O)[C@]1(C)N[C@H](CN(C)C(=O)c2ccccc2)[C@@H]2C(=O)N(C)C(=O)[C@@H]21	SIRT5 block 34
CO[C@H]1CC[C@@H]2CCOc3c(C#N)cccc3C(=O)N(C)[C@H](C)C(=O)N(C)C[C@H]1O2	none
CCC(=O)N1CCc2cc(Br)cc(S(=O)(=O)N3CCC(C(=O)NC(C)(C)C)CC3)c21	none
NC(N)=NC(N)=Nc1ccc2ccccc2c1	FGF22 binding 44 (no result: E-selectin induc)
COc1ccccc1C1NC(c2ccccc2OC)C(C)C(=O)C1C (centres undefined)	none (no result: E-selectin induc, FN deposition inh, FGF22 binding, rRNA inh HTS, SIRT5 block)
C[C@@H]1CN([C@@H](C)CO)S(=O)(=O)c2ccc(C#CCN(C)C)cc2O[C@H]1CN(C)C(=O)C1CCC1	none (no result: FN deposition inh)
C[C@H]1CN([C@@H](C)CO)C(=O)Cc2cc(NC(=O)c3ccncc3)ccc2O[C@H]1CN(C)C(=O)Nc1ccc(C(F)(F)F)cc1	E-selectin induc 33 (no result: FN deposition inh)
COc1ccc(-c2noc(CSc3nnc(-c4ccccc4)n3C)n2)cc1	rRNA inh HTS -22 (no result: E-selectin induc, FN deposition inh, Statin myotox sup)
CCOC(=O)c1[nH]c2ccccc2c1NC(=O)c1ccc(Br)o1	rRNA inh HTS -19 (no result: E-selectin induc, FN deposition inh)
COc1cccc(C(=O)Oc2c(Br)cc(Br)cc2/C=N/NC(=O)c2cc(C)[nH]n2)c1	rRNA inh HTS -20.4 (no result: E-selectin induc, FN deposition inh, Statin myotox sup)
COc1ccc(-c2csc(NC(=O)Cc3cc(OC)c(OC)c(OC)c3)n2)cc1OC	none
COc1ccc(NC(=O)N(C)C[C@H]2Oc3ccc(NC(=O)c4ccncc4)cc3CC(=O)N([C@H](C)CO)C[C@@H]2C)cc1	E-selectin induc 41 (no result: FN deposition inh)
COCC#Cc1ccc([C@H]2[C@@H](CO)N3C(=O)CN(C(=O)CN4CCOCC4)C[C@H]23)cc1	none (no result: Statin myotox sup, FGF22 binding)
CN1CCN(c2nc(-c3ccccc3O)nc3ccccc23)CC1	none (no result: Statin myotox sup)
C[C@H]1CN([C@@H](C)CO)C(=O)c2cccc(NC(=O)C3CCOCC3)c2O[C@H]1CN(C)Cc1ccc(C(=O)O)cc1	none (no result: FN deposition inh)
CCOC(=O)c1c(S(=O)(=O)NCc2cccs2)c(C)n(C)c1C	none (no result: E-selectin induc)
COc1ccccc1C(=O)NC(=S)Nc1ccc(NC(=O)c2ccco2)cc1	FGF22 binding 1.5 (no result: E-selectin induc)
CC=Cc1ccc2n(c1=O)C[C@H]1[C@H](CO)[C@@H](C(=O)NCC3CC3)[C@@H]2N1Cc1ccccc1OC (mixture of isomers)	none (no result: FN deposition inh)
O=c1[nH]c2cc(Cl)ccc2n1-c1ccccc1	Statin myotox sup 100 (no result: E-selectin induc, FN deposition inh, FGF22 binding, rRNA inh HTS, SIRT5 block)
N#Cc1c(-c2ccccc2)nc(SCC(=O)Nc2ccccc2F)[nH]c1=O	FGF22 binding 1.9 (no result: E-selectin induc)
O=C(CSc1nc2ccccc2o1)Nc1nccs1	FGF22 binding 2.3 (no result: Statin myotox sup)
O=C(NCC1CCCCC1)[C@H]1[C@H](CO)[C@H]2Cn3c(cccc3=O)[C@@H]1N2CCc1ccccc1	SIRT5 block 18.2 (no result: FN deposition inh)
COc1ccc(S(=O)(=O)N(Cc2cccnc2)Cc2cc3ccccc3[nH]c2=O)cc1	rRNA inh HTS -29 (no result: E-selectin induc)
COc1ccc(S(=O)(=O)Nc2ccc3c(c2)C(=O)N([C@@H](C)CO)C[C@@H](C)[C@H](CN(C)Cc2ccc4c(c2)OCO4)OCCCC[C@H](C)O3)cc1	FGF22 binding 1.3
Cc1noc(C)c1S(=O)(=O)Nc1ccc2c(c1)C(=O)N([C@H](C)CO)C[C@H](C)[C@@H](CN(C)C(=O)c1ccncc1)OCCCC[C@H](C)O2	none (no result: FN deposition inh, Statin myotox sup)
CC(C)(C)c1cc(NCCCn2ccnc2)n2ncc(-c3ccccc3)c2n1	rRNA inh HTS -49 (no result: Statin myotox sup)
CCOC(=O)C1=C(C)N(C)C(=O)NC1c1cc2c(cc1[N+](=O)[O-])OCO2 (centres undefined)	FGF22 binding 43.6
CC1Cc2ccccc2N1C(=O)COC(=O)c1cccc(Br)c1 (centres undefined)	rRNA inh HTS -32 (no result: E-selectin induc)
COc1ccc(NC(=O)N(C)C[C@@H]2Oc3ccc(NC(=O)NC4CCCCC4)cc3C(=O)N([C@H](C)CO)C[C@H]2C)cc1	none (no result: FN deposition inh)
CCS(=O)(=O)Nc1ccc2c(c1)C(=O)N(C)C[C@@H](OC)[C@@H](C)CN(C(=O)COC)[C@@H](C)CO2	none (no result: FGF22 binding)
CC(C)C#Cc1cnc2c(c1)C(=O)N([C@H](C)CO)C[C@H](C)[C@@H](CN(C)C(=O)Nc1cccc(F)c1)O2	none
COc1cc(/C=C/C(=O)OCC(=O)Nc2cccc(F)c2)ccc1O	FGF22 binding 45 (no result: SIRT5 block)
COc1cccc(CNC(=O)C[C@@H]2CC[C@@H](NC(=O)C3CCC3)[C@H](CO)O2)c1	none (no result: FN deposition inh)
COc1ccc(S(=O)(=O)N(C)C[C@@H]2Oc3c(NC(=O)C4CC4)cccc3C(=O)N([C@@H](C)CO)C[C@H]2C)cc1	none (no result: FN deposition inh)
COc1ccc(S(=O)(=O)N(C)C[C@H]2Oc3ccc(NC(=O)CCCN(C)C)cc3CC(=O)N([C@H](C)CO)C[C@H]2C)cc1	none (no result: Statin myotox sup, SIRT5 block)
COc1ccc(/C=C(\NC(=O)c2ccc(C)cc2)C(=O)NCCN2CCOCC2)cc1	FGF22 binding 1.4 (no result: SIRT5 block)
CCCCCC1CC(CC(=O)O)C(=O)O1 (centres undefined)	Statin myotox sup 119 (no result: E-selectin induc, FN deposition inh, FGF22 binding, rRNA inh HTS, SIRT5 block)
CCC(=O)Nc1ccc2c(c1)OC[C@H](C)N(C(=O)Cc1ccccn1)C[C@@H](C)[C@@H](OC)CN(C)C2=O	none
Cc1ccc(Cc2c(-c3ccc(F)cc3)nc3cc(C)ccn23)cc1	SIRT5 block 15
COc1cc(N=Nc2ccc(Br)cc2)cc(C=O)c1O	SIRT5 block 18 (no result: Statin myotox sup)
C[C@H](O)C#Cc1ccc2c(c1)O[C@H](CN(C)Cc1ccc(-c3ccccc3)cc1)[C@@H](C)CN([C@H](C)CO)S2(=O)=O	SIRT5 block 28 (no result: FN deposition inh)
COc1ccc(C#Cc2ccc([C@@H]3[C@H]4CN(C(=O)c5ccncc5)CCCCN4[C@H]3CO)cc2)cc1	none (no result: FN deposition inh)
Cc1ccc(S(=O)(=O)NNC(=O)C2CCCCC2)cc1	none
Cc1noc(C)c1NC(=O)N(C)C[C@H]1OCCCC[C@@H](C)Oc2ccc(NC(=O)c3ccncc3)cc2C(=O)N([C@H](C)CO)C[C@@H]1C	none (no result: FN deposition inh)
CCOC(=O)Cc1csc(NC(=O)CC(C)(C)C)n1	Statin myotox sup 110 (no result: E-selectin induc, FGF22 binding, rRNA inh HTS, SIRT5 block)
Cc1ccc(C)c(N2CCN(C(=O)c3cccn4c(=O)c5sccc5nc34)CC2)c1	SIRT5 block 19
